Bioassay records: PubChem, several laboratories
Most compounds without a hit are left out; they make up all but 4.6% or so of the library.
ALR H2O2 inh = inhibitors of human ALR sulfhydryl oxidase, primary screen, biochemical, H2O2 detection, HRP-luminol luminescence, single point. FAD-linked sulfhydryl oxidase ALR (Homo sapiens), P55789. purified ALR, DTT oxidation. inhibition, % (no concentration beside the values). 290,000 compounds, 3.8% hits. AID 485317, 2010;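 active means mean replicate inhibition above about 79%, with every replicate also reaching it, limit read from the data; inconclusive means only one of the two criteria met; inactive means mean below limit and not every replicate reaching it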
Target sequence (P55789 whole entry, looked up): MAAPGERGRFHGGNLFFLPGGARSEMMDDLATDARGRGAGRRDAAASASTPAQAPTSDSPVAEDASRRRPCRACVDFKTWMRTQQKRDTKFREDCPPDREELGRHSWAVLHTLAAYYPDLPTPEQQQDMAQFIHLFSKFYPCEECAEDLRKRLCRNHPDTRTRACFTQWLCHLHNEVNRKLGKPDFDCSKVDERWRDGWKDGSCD
PolyA inhibitor = polyadenylation inhibitors in yeast reporter cells, primary screen, luminescence, S. cerevisiae; S. cerevisiae SKY197-pL101 polyadenylation reporter, beta-gal luminescence; efflux-impaired pdr1/pdr3 knockout yeast; score 100 = 6 SD above DMSO; activity score, % at 12 µM; 300,000 compounds, 0.02% hits; AID 1875, 2009;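 active means lowest replicate activity score at least 50, where 100 means six control SD above control mean; inconclusive means lowest score under 50 but half or more replicates reach 50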;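 further: yeast exposed to compound for 9 h at 30 °C; higher score means more reporter readthrough which indicates perturbed polyadenylation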
Arrestin-AP2 inh = inhibitors of beta-arrestin/AP2 binding, primary screen, biochemical, GPCR trafficking, flow cytometry | 340,000 compounds, 0.31% hits | inhibition, % at 10 µM | FITC-arrestin peptide / GST-AP2 beads; AP2 beta2 appendage carries R879A mutation;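 active means inhibition above a set limit, near 3 SD of compounds lacking own fluorescence, cut at about 54% in these data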;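 further: plate controls were DMSO wells for no effect and 5 µM unlabelled arrestin peptide for full effect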
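System: GST-AP2 R879A glutathione beads. Medium: PBS with 0.05% Tween 20 and 0.1% BSA. Also added: FITC-arrestin peptide, 50 nM. Incubation: 12 min plus 1 h, RT. Measured by: high-throughput flow cytometry of beads, ex 488, em 535 nm. Evaluation: percent drop in bead-associated FITC signal.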
NALP1 yeast inh = NALP1 inflammasome inhibitors in reconstituted yeast, colorimetric, S. cerevisiae, triplicate retest; S. cerevisiae NALP1/ASC/caspase-1 growth, X-gal OD620, 72 h; 280,000 compounds, 0.61% hits; inhibition, % at 10 µM; in the data active means inhibition mostly above about 24%, no sharp cut-off; inactive means mostly below about 32%
NALP3 yeast inh = NALP3 inflammasome inhibitors in reconstituted yeast, primary screen, luminescence, uHTS. 330,000 compounds, 0.39% hits. Yeast reconstituted NLRP3/ASC/caspase-1, beta-gal luminescence, 24 h. AID 2825, 2010. inhibition, % at 10 µM;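 active means inhibition of 50% or more; inactive means inhibition below 50%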;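 further: plate controls were induced DMSO wells for no effect and uninduced yeast grown without galactose for full effect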
DSG3 Ab inh = inhibitors of pemphigus antibody binding to DSG3, primary screen, biochemical, bead-based, flow cytometry, scFv-GFP; Desmoglein-3 (Homo sapiens), P32926; DSG3-coupled beads, scFv-anti-DSG3-GFP binding; active compounds read low; binding (percent of control), % at 10 µM; 310,000 compounds, 0.48% hits; AID 588358, 2011;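 active means binding more than 3 SD below its plate's average and above zero; inconclusive means below that plate limit but binding exactly zero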;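 further: hits lower antibody fragment binding to DSG3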
Starred values were filed as active, the others as inactive; ? = inconclusive; nt = no result given.

SMILES	ALR H2O2 inh	PolyA inhibitor	Arrestin-AP2 inh	NALP1 yeast inh	NALP3 yeast inh	DSG3 Ab inh
CCC1=[N+](C)CCn2c(C)ccc21	0	4	83*	15	18	102
COc1ccc(NC(=O)CSc2nc3c(c(=O)n2C)SCC3)cc1OC	99*	10	46	11	8	nt
COc1ccccc1N/N=C/c1c(CO)cnc(C)c1O	100*	5	-2	36	11	85
Cc1noc(C)c1C(=O)OCC(=O)/C=C1/N(C)c2ccccc2C1(C)C	nt	nt	9	nt	nt	108
COc1cc(/C=C2/SC(=S)N(CC(=O)O)C2=O)ccc1OC(=O)c1ccco1	98*	-6	5	-32	31	103
Cc1ccc(CSCCNC(=O)CSCc2ccc([N+](=O)[O-])cc2)cc1	-9	-9	2	48*	31	99
CCCCN(C(=O)CSc1n[nH]c(-c2ccc(C)cc2)n1)c1c(N)n(CCCC)c(=O)[nH]c1=O	6	-4	16	nt	8	109
CCN1C(=O)[C@H]2[C@@H](c3ccc(-c4ccccc4)cc3)N3CCC[C@@]3(C(=O)OC)[C@H]2C1=O	-4	-12	18	nt	20	109
Cc1ccc(S(=O)(=O)CCC(=O)OC(C)C(=O)Nc2ccc(N3CCOCC3)cc2)cc1 (stereo not given)	5	nt	1	nt	26	95
COC(=O)CSC1=C(C#N)C(c2ccc(C)o2)CC(=O)N1 (stereo not given)	1	7	23	3	10	96
COc1ccccc1OCC(=O)NNC(=S)NC(=O)c1ccco1	89*	-39	-16	37	13	nt
CCCc1cc(=O)[nH]c(SCC(=O)N(C)C2CCCCC2)n1	nt	nt	26	nt	-2	100
Cc1ccc2[nH]c3c(N4CCN(Cc5ccccc5)CC4)ncnc3c2c1	12	-2	16	5	18	108
CC(C)(C)NC(=O)Cc1ccc(S(=O)(=O)N2CCCC2)s1	-9	6	-1	14	11	75*
COc1ccccc1-n1cnc2c(c1=O)c1nc3ccccc3nc1n2-c1ccc(C)c(C)c1	nt	2	7	32	nt	35*
CSCCC(NC(=O)C12CC3CC(CC(C3)C1)C2)C(=O)OCC(=O)c1ccc(C)cc1 (stereo not given)	-1	6	0	21	4	53*
N#Cc1c(-c2ccccc2)nc(SCC(=O)Nc2ccccc2F)[nH]c1=O	99*	nt	10	22	nt	101
COc1ccc(C2=NN(C(=O)c3ccco3)C(c3ccco3)C2)cc1OC (stereo not given)	nt	8	-13	14	17	nt
CCCC(=O)Nc1ccc(C(=O)NCc2ccccn2)cc1	-6	7	-8	13	5	96
COc1ccc(NC(=O)CN(C)C(=O)Cc2ccc3c(c2)CCC3)cc1	-3	6	-15	6	8	104
O=C(O)c1cccnc1SC1CC(=O)N(CCc2ccccc2)C1=O (stereo not given)	-4	2	1	40*	3	102
CC(C)CN=Cc1c(O)c([N+](=O)[O-])cc2oc3c(c12)CCCC3	-10	-11	11	50*	42	75
Cc1cccc(Oc2ccc3c(c2)cc(C(=O)O)n3C)c1	98*	-16	13	3	5	93
COc1ccc(Cl)cc1-c1n[nH]c(=S)n1C1CCCCC1	49	-23	18	-8	7	100
COc1ccc(S(=O)(=O)Nc2ccc3c(c2)CC(=O)N([C@@H](C)CO)C[C@H](C)[C@@H](CN(C)S(=O)(=O)c2ccc(F)cc2)O3)cc1	-3	nt	18	nt	8	101
Cn1c(SCc2cccc3ccccc23)nnc1-c1ccco1	52	11	-37	15	19	103
COc1ccc(CCNc2oc(-c3ccco3)nc2C#N)cc1	25	9	-1	9	42	102
